Experimental data from different studies.
Lines come from different studies, so protocols differ.
Sialidase-4: Sialidase-4 (Homo sapiens, UniProt Q8WWR8)
ALOX15: Polyunsaturated fatty acid lipoxygenase ALOX15 (ALOX15, Homo sapiens, UniProt P16050)
ache: Acetylcholinesterase (ache, Electrophorus electricus, UniProt O42275)

Compound	target	test	IC50 [µM]
CC(C)CCC(=O)N[C@H]1[C@H]([C@H](O)[C@H](O)CO)OC(C(=O)O)=C[C@@H]1O	Sialidase-4	enzyme activity, inhibitor	270
CCCC[C@H]1C(=O)N(C)[C@@H](CCCC)C(=O)N[C@@H](CCCCNC(=O)CN2CCN(CC(=O)O)CCN(CC(=O)O)CC2)C(=O)N[C@H](C(=O)NCC(N)=O)CSCC(=O)N[C@@H](Cc2ccc(O)cc2)C(=O)N(C)[C@@H](C)C(=O)N[C@@H](CC(N)=O)C(=O)N2CCC[C@H]2C(=O)N[C@@H](Cc2c[nH]cn2)C(=O)N[C@@H](CCC(=O)O)C(=O)N2C[C@H](O)C[C@H]2C(=O)N[C@@H](Cc2c[nH]c3ccccc23)C(=O)N[C@@H](CO)C(=O)N[C@@H](Cc2cn(CC(=O)O)c3ccccc23)C(=O)N1C	Programmed cell death 1 ligand 1 (CD274, Homo sapiens, UniProt Q9NZQ7)	ligand displacement, radioligand	0.00245
CC(C)Cc1cn([C@H]2[C@H]([C@H](O)[C@H](O)CO)OC(C(=O)O)=C[C@@H]2O)nn1	Sialidase-4	enzyme activity, inhibitor	> 500
CCOC(=O)c1ccccc1-c1c2ccc(=O)cc-2oc2cc(OCCCNc3c(-c4ccc(OC(C)=O)cc4)nc4ccccn34)ccc12	ALOX15	enzyme activity, inhibitor, absorbance	> 100
Fc1ccc(-c2nnc(-c3ccc(OCc4cn(Cc5ccc(Cl)cc5)nn4)cc3)o2)cc1	ache	enzyme activity, inhibitor, Ellman	> 100
CC(C)(C)OC(=O)NC1CCCN(C(=O)/C=C/c2ccc([N+](=O)[O-])cc2)C1 (stereo not drawn)	ache	enzyme activity, inhibitor, Ellman	> 50
c1ccc(Cn2cc(COc3ccc(-c4nnc(-c5ccccc5)o4)cc3)nn2)cc1	ache	enzyme activity, inhibitor, Ellman	> 100
CCN(C)C(=O)Oc1ccc(/C=C/C(=O)NC2CCN(Cc3ccccc3)CC2)cc1OC	ache	enzyme activity, inhibitor, Ellman	3.9
CCN[C@H]1[C@H]([C@H](O)[C@H](O)CO)OC(C(=O)O)=C[C@@H]1O	Sialidase-4	enzyme activity, inhibitor	> 500
CCCCCCCCCC(=O)N[C@@H](CCCN=C(N)N)C(=O)N[C@H](C(=O)N[C@@H](CCCCN)C(=O)N[C@@H](CCCN=C(N)N)C(=O)CCl)C(C)C	Furin (FURIN, Homo sapiens, UniProt P09958)	enzyme activity, inhibitor	0.00296
CCOC(=O)c1ccccc1-c1c2ccc(=O)cc-2oc2cc(OCCCNc3c(C4CCCCCC4)nc4ccccn34)ccc12	ALOX15	enzyme activity, inhibitor, absorbance	> 100
O=C(/C=C/c1ccc(OC(=O)N2CCCC2)cc1)NC1CCN(Cc2ccccc2)CC1	ache	enzyme activity, inhibitor, Ellman	4.5
O=C(O)C1=C[C@H](O)[C@@H](NCc2ccc(-c3ccccc3)cc2)[C@H]([C@H](O)[C@H](O)CO)O1	Sialidase-4	enzyme activity, inhibitor	260
O=[N+]([O-])c1ccc(-c2nnc(-c3ccc(OCc4cn(Cc5ccc(F)cc5)nn4)cc3)o2)cc1	ache	enzyme activity, inhibitor, Ellman	> 100
CCOC(=O)c1ccccc1-c1c2ccc(=O)cc-2oc2cc(OCCCNc3c(-c4ccc5ccccc5c4)nc4ccccn34)ccc12	ALOX15	enzyme activity, inhibitor, absorbance	> 100
CCCCCCN[C@H]1[C@H]([C@H](O)[C@H](O)CO)OC(C(=O)O)=C[C@@H]1O	Sialidase-4	enzyme activity, inhibitor	> 500
COc1cc(/C=C/C(=O)NC2CCN(Cc3ccccc3)CC2)ccc1OC(=O)N1CCCC1	ache	enzyme activity, inhibitor, Ellman	3.1
O=C(N1CCC2(CC1)C[C@H](CN1CCCCS1(=O)=O)CCO2)C1(c2ccccc2)CCCC1	ATP-dependent RNA helicase DDX3X (DDX3X, Homo sapiens, UniProt O00571)	ATPase activity, inhibitor	> 50
